Compound activity from PubChem.
ROMK mod: modulators of human ROMK potassium channel | 130,000 compounds, 2% hits | Tet-inducible ROMK, thallium flux fluorescence; actives lie on both sides | P48048 | B-score at 10 µM;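 active = signal ratio slope over the read window, or its plate-corrected B-score, at least 3 SD from the plate mean, either direction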;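 note: B-score of the F/F0 ratio slope over 7 to 12 s after thallium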
Target sequence (P48048 whole entry, looked up): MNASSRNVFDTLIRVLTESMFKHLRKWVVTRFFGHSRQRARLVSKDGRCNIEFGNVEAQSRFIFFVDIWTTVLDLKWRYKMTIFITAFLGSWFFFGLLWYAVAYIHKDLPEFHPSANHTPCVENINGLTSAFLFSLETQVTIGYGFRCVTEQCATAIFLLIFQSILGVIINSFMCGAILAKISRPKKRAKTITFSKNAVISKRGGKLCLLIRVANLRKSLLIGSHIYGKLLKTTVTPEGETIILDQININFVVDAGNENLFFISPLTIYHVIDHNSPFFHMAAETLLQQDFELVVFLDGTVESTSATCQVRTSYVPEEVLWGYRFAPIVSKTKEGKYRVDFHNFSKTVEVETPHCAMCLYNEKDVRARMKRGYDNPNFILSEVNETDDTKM
Biofilm kill mix: mixtures killing C. albicans biofilm | inhibition, % at 7.6 µM | AID 1242 | 120,000 compounds, 0.02% hits | C. albicans biofilm persisters + clotrimazole, fluorescence viability; primary screen in compound mixtures of four per well;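 note: compounds exposed to preformed 24 h biofilms for 48 h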
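System: C. albicans CAF4-2 wild-type biofilms; Medium: RPMI/MOPS medium, pH 7.0; Reagent: Clotrimazole, 50 µg/mL; Times: biofilm formation 24 h, compound exposure 48 h, 37 °C; Detection: 2-h Alamar Blue fluorescence, 535/590 nm excitation/emission; Evaluation: percent inhibition of biofilm viability.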
ROMK hit retest: human ROMK channel modulation, retest confirmation | shares compounds with ROMK mod | ROMK thallium flux, fluorescence ratio; active compounds read low | normalized thallium flux (F/F0 slope) at 10 µM | 3,000 compounds, 54% hits | AID 1917;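 active = Flux at 10 µM at least 3 SD below or above vehicle control mean in one or both replicates; inconclusive = no clear call, values can overlap the other calls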
Hits are given with their value; i = inactive; ? = inconclusive; nt = no result shown. The full list was thinned out, with hits kept by preference.

SMILES	ROMK mod	Biofilm kill mix	ROMK hit retest
O=C(CSc1nc2ccccc2c(=O)n1CCC(=O)N1CCN(c2ccccc2)CC1)NCC1CCCO1 (stereo unspecified)	i	i	nt
N#Cc1cccc(C(c2nnnn2CCc2ccccc2)N2CCN(C3CCCCC3)CC2)c1 (stereo unspecified)	-3.1	nt	0.058
COc1ccc(NC(=S)N(CCCN2CCC(C)CC2)Cc2cccs2)cc1	i	i	nt
COc1cc(CNc2ccc(N3CCCC3)cc2)cc(Cl)c1OC	4.01	i	i
Cc1cccc2cc(CN(Cc3ccc(F)cc3)Cc3nnnn3C3CCCC3)c(=O)[nH]c12	i	nt	nt
CCOC(=O)Cn1cc(/C=N/NC(=O)c2cc3ccccc3o2)c2ccccc21	nt	i	i
COc1ccccc1OCc1ccc(C(=O)Nc2ccc(Cl)cn2)o1	nt	i	nt
COc1cc(OC)cc(C(=O)N/N=C/c2ccc(OC)c(COc3ccc4ccccc4c3)c2)c1	i	nt	nt
Cc1ccccc1OCC(O)Cn1c(=N)n(CCN2CCOCC2)c2ccccc21 (stereo unspecified)	i	i	nt
O=C1OCC2=C1C(c1ccc(F)cc1)c1cc3c(cc1N2)OCCO3 (stereo unspecified)	i	i	nt
O=C(C1=C[C@@H]2[C@H]3C(=O)N(c4cccc(Cl)c4)C(=O)[C@H]3[C@@H](C(=O)c3ccc(Cl)cc3)N2C=C1)c1ccccc1	nt	i	nt
Cc1ccc(SCc2cc(=O)[nH]c(/N=C(\N)Nc3cccc4ccccc34)n2)cc1	nt	i	nt
CC(Nc1cc(N2CCOCC2)ccc1[N+](=O)[O-])c1ccccc1 (stereo unspecified)	i	i	nt
CCOc1ccc(-c2nc(CSCC(=O)N3CCN(c4cccc(OC)c4)CC3)c(C)o2)cc1	nt	nt	0.067
COc1ccc(CCNC(=O)CN(c2cccc([N+](=O)[O-])c2)S(C)(=O)=O)cc1OC	i	i	i
CCOC(=O)COc1cccc2c(=O)n(CC(=O)NCCc3ccc(OC)c(OC)c3)ccc12	i	i	nt
N#C/C(=C\c1cc([N+](=O)[O-])ccc1Cl)C(N)=O	i	i	nt
O=C(NCc1n[nH]c(=S)n1-c1ccc(F)cc1)c1ccc(S(=O)(=O)N2CCCC2)cc1	1.3	nt	i
OCCN1CCN(c2cc(C(F)(F)F)nc3ccccc23)CC1	i	i	nt
C[C@]12CCC(=O)C=C1CC[C@@H]1[C@@H]2CC[C@@]2(C)[C@H]1CC[C@]2(O)C(=O)CO	nt	i	nt
COc1cc(C(=O)OCC(=O)N2CCCC2)cc(OC)c1OC	i	nt	nt
Fc1ccccc1N1CCN(c2nc(-c3cccs3)nc3ccccc23)CC1	i	i	nt
COc1ccc(C(C)=O)cc1CN1C(=O)NC2(CCCCC2)C1=O	2	nt	i
CCCCCCCCCn1c2c(c(=N)c3c1CCC3)CCCC2	-3.4	i	0.038
COc1cc(CNC(C)(C)CO)cc(Br)c1OCc1ccc(Cl)cc1Cl	i	i	nt
SMILES	ROMK mod	Biofilm kill mix	ROMK hit retest
O=C(CSc1nnc(COc2ccccc2)o1)c1ccccc1	i	nt	nt
Cc1ccc(C(=O)OCc2c(C)noc2C)cc1NC(=O)c1ccco1	i	i	nt
COc1cc(/C=C(\C#N)c2nc3ccccc3[nH]2)cc(OC)c1O	nt	i	0.0384
CN(C)NC(=O)c1ccsc1NC(=O)c1ccc(S(=O)(=O)N(C)C)cc1	nt	i	nt
COC(=O)N1CCN(CCc2ccccc2)CC1	i	i	nt
O=C(Nc1nc2ccccc2[nH]1)c1cccc([N+](=O)[O-])c1	i	i	nt
OCCN(CC(O)Cn1ccc2ccccc21)CC(O)Cn1ccc2ccccc21 (stereo unspecified)	-4.8	nt	0.056
O=C(c1ccc(-n2cccn2)cc1)N1CCc2ccccc2C1	i	i	nt
CO/N=C\CC(=O)Nc1ccc(Cl)c(Cl)c1	4.71	i	i
O=C(c1ccc(Cl)cc1)c1c[nH]c(C(=O)NNc2cccc(Cl)n2)c1	i	i	nt
CCN(CC)c1ccc(/C=C(\C#N)c2ccccn2)cc1	i	i	nt
COC(=O)c1ccc(COC(=O)CCC(=O)c2cccs2)cc1	i	i	nt
O=C(N/N=C/c1ccc(-c2ccc(Br)cc2)o1)c1ccc2c(c1)OCO2	2	i	i
CC1(C)Cc2c(C#N)c(SCc3ccccc3)nc(N3CCOCC3)c2CO1	i	nt	nt
O=C(NNC(=O)c1ccccn1)c1cccc([N+](=O)[O-])c1	i	i	nt
Cc1ccc(S(=O)(=O)N(C)c2ccc(C(=O)N3CCN(Cc4ccc5c(c4)OCO5)CC3)cc2)cc1	-5	nt	0.063
Cc1ccc(-c2csc(NC(=O)Cc3ccc(F)cc3)n2)o1	4.9	i	i
CCOC(=O)N1CCN(c2nc(=S)n(-c3ccccc3)c(C)c2C(C)=O)CC1	i	nt	nt
O=C(NNC(=S)Nc1ccc(Cl)cc1)c1cccs1	i	i	nt
Cc1ccc(C2=CSC3=NS(=O)(=O)CCN23)cc1	i	i	nt
O=c1c(/C=N/Nc2ccccc2)c(Sc2nnnn2-c2ccccc2)nc2ccccn12	-3.7	nt	0.04
CCc1cccc(NC(=O)CCCSc2nc3ccccc3[nH]2)c1	i	i	nt
COc1ccccc1N1CCN(C(=O)CSc2nnc3c4ccccc4nc(Cc4ccccc4)n23)CC1	nt	i	i
